Reference: ChEMBL document CHEMBL1134715, “Aryloxy substituted N-arylpiperazinones as dual inhibitors of farnesyltransferase and geranylgeranyltransferase-I” (Bioorg Med Chem Lett, 2001)
Values after ≈ are worked out from the molar mass of the structure shown.

Experiments:
[1] = target: T1, Protein farnesyltransferase (Homo sapiens, UniProt P49354+P49356); assay: Concentration required to displace 50% of a radiolabeled farnesyltransferase inhibitor from FPTase in cultured Ha-Ras transformed RAT1 cells; type: functional, cell-based
[2] = target: T1, Protein farnesyltransferase; assay: In vitro inhibition against human Farnesyltransferase catalyzed by incorporation of [3H]- FPP into recombinant Ras-CVIM; type: protein-complex assay
[3] = target: T2, Geranylgeranyl transferase type I (Homo sapiens, UniProt P49354+P53609); assay: Minimal concentration required to inhibit Rap 1a processing (prenylation) in PSN-1 cell; type: functional, cell-based
[4] = target: T2, Geranylgeranyl transferase type I; assay: In vitro inhibition against human Geranylgeranyl transferase type I catalyzed by incorporation of [3H]- GGPP (geranylgeranyl pyrophosphate) into biotinylated peptide corresponding to the c-terminus of human Ki-Ras; type: protein-complex assay
Procedure, shortened: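 Human GGPTase-I transferred [3H]GGPP onto a biotinylated human Ki-Ras C-terminal peptide. Enzyme and inhibitor were preincubated 30 min with 5 mM ATP before reaction. Some values were instead run without preincubation. IC50 is the concentration halving incorporation.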

Rat1 [5] = assay: Percent RAT1 cell survival at 10 uM assessed by MTT viability staining; type: functional; conditions: Rattus norvegicus, read-out: Survival
Rat1 [6] = assay: Inhibition of colony formation in K-ras-transformed RAT1 cells, ranges from 0.3-1; type: functional; conditions: Rattus norvegicus
Procedure, shortened: (§1)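 Anchorage-independent growth of ras-transformed RAT1 cells in soft agar, read as colony formation. Potency is reported as IC90 for blocking colonies.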

Rat1 [7] = assay: Inhibition of colony formation in v-H-ras-transformed RAT1 cells; type: functional; conditions: Rattus norvegicus; procedure, shortened: as §1

Row | IC50 [1] [nM] | IC50 [2] [nM] | MIC [3] [µM] | IC50 [4] [nM] | SMILES | viability at 10 µM (Rat1 [5]) [%] | IC90 (Rat1 [6]) [nM] | IC90 (Rat1 [7]) [nM]
1 | 17 | 11 | 1 (≈ 0.499 µg/mL) | 52 | N#Cc1ccc(Cn2cncc2CN2CCN(c3cccc(Cl)c3)C(=O)C2)cc1Oc1cccnc1 | – | – | –
2 | – | 4 | – | 290 | N#Cc1ccc(Cn2cncc2CN2CCN(c3cccc(Cl)c3)C(=O)C2)cc1Oc1ccc2c(c1)CCCC2 | – | – | –
3 | 255 | 18 | – | 12 | N#Cc1ccc(Cn2cncc2CN2CCN(c3cccc(Cl)c3)C(=O)C2)cc1Sc1ccccc1 | – | – | –
4 | – | 670 | – | 136 | O=C1CN(Cc2cncn2Cc2cccc(Oc3ccccc3)c2)CCN1c1ccc(Cl)cc1 | – | – | –
5 | – | 9 | – | 809 | N#Cc1cc(Cn2cncc2CN2CCN(c3cccc(Cl)c3)C(=O)C2)ccc1Oc1ccccc1 | – | – | –
6 | – | 5770 | – | 155 | O=C1CN(Cc2cncn2Cc2cccc(Oc3ccccc3)c2)CCN1c1ccc(C(F)(F)F)cc1 | – | – | –
7 | 350 | 19 | – | 15 | N#Cc1ccc(Cn2cncc2CN2CCN(c3cccc(Cl)c3)C(=O)C2)cc1Oc1ccc(Cl)cc1 | – | – | –
8 | 48 | 1 | – | 199 | N#Cc1ccc(Cn2cncc2CN2CCN(c3cccc(Cl)c3)C(=O)C2)cc1Oc1ccc2ccccc2c1 | – | – | –
9 | – | – | – | 65 | O=C1CN(Cc2cncn2Cc2cccc(Oc3ccccc3)c2)CCN1c1cccc(Cl)c1 | – | – | –
10 | 93 | 4 | – | 20 | N#Cc1ccc(Cn2cncc2CN2CCN(c3cccc(Cl)c3)C(=O)C2)cc1Oc1cccc(Cl)c1 | – | – | –
11 | 41 | 7 | 0.3 (≈ 0.16 µg/mL) | 0.7 | N#Cc1ccc(Cn2cncc2CN2CCN(c3cccc(Cl)c3)C(=O)C2)cc1Oc1ccccc1Cl | – | – | –
12 | 311 | 32 | – | 62 | N#Cc1ccc(Cn2cncc2CN2CCN(c3cccc(Cl)c3)C(=O)C2)cc1Oc1ccc(OCc2ccccc2)cc1 | – | – | –
13 | 8 | 2.5 | 3 (≈ 1.67 µg/mL) | 1.3 | N#Cc1ccc(Cn2cncc2CN2CCN(c3cccc(Cl)c3)C(=O)C2)cc1Oc1cccc(OCCO)c1 | – | – | –
14 | – | – | 1 (≈ 0.406 µg/mL) | – | N#Cc1ccc(Cn2cncc2CN2CCN(c3cccc(Cl)c3)C(=O)C2)cc1 [L-778123 FREE BASE] | – | – | 100

Row | SMILES | IC50 [1] [nM] | IC50 [2] [nM] | MIC [3] [µM] | IC50 [4] [nM] | viability at 10 µM (Rat1 [5]) [%] | IC90 (Rat1 [6]) [nM] | IC90 (Rat1 [7]) [nM]
15 | N#Cc1ccc(Cn2cncc2CN2CCN(c3cccc(Cl)c3)C(=O)C2)cc1Oc1ccccc1 | 110 | 7 | 1 (≈ 0.498 µg/mL) | 22 | 80 | 1000 | 300
